ChEMBL document CHEMBL1765016, “Indolylarylsulfones as HIV-1 non-nucleoside reverse transcriptase inhibitors: new cyclic substituents at indole-2-carboxamide” (J Med Chem, 2011)

Tests used:
[1] = test system: Human immunodeficiency virus 2; assay: Antiviral activity against HIV2 isolate ROD infected in human CEM cells assessed as inhibition of virus-induced cytopathicity after 4 days by microscopic analysis; assay type: functional, organism-based; conditions: Human immunodeficiency virus 2, ISOLATE ROD, CCRF-CEM, 96 h
Summary of the method: (§1)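 CEM cells (~3 × 10⁵ cells/mL) infected with ~100 CCID₅₀ virus per mL, seeded into wells with compound dilutions. Syncytia (giant cell) formation scored microscopically after 4 days at 37 °C. EC₅₀ is the concentration protecting cells by 50%. Values are means of two experiments in triplicate.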

[2] = test system: Human immunodeficiency virus 1; assay: Antiviral activity against wild type HIV1 3B infected in human CEM cells assessed as inhibition of virus-induced cytopathicity after 4 days by microscopic analysis; assay type: functional, organism-based; conditions: Human immunodeficiency virus 1, 3B, CCRF-CEM, 96 h; summary of the method: as §1
[3] = target: Human immunodeficiency virus type 1 reverse transcriptase (Human immunodeficiency virus 1, UniProt Q72547, Y181I); assay: Inhibition of HIV1 reverse transcriptase Y181I mutant expressed in Escherichia coli assessed as incorporation of [3H]dTTP into poly(rA)/oligo(dT) by scintillation counting
Summary of the method: (§2)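 The RT was recombinant p66(His)/p51 heterodimer, mutant form, expressed in E. coli. TCA-precipitable radioactivity on GF/C filters was read by scintillation. IC50 is the concentration giving 50% inhibition.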

[4] = target: Human immunodeficiency virus type 1 reverse transcriptase (Human immunodeficiency virus 1, UniProt Q72547, K103N); assay: Inhibition of HIV1 reverse transcriptase K103N mutant expressed in Escherichia coli assessed as incorporation of [3H]dTTP into poly(rA)/oligo(dT) by scintillation counting; summary of the method: as §2
[5] = target: Human immunodeficiency virus type 1 reverse transcriptase (Human immunodeficiency virus 1, UniProt Q72547, L100I); assay: Inhibition of HIV1 reverse transcriptase L100I mutant expressed in Escherichia coli assessed as incorporation of [3H]dTTP into poly(rA)/oligo(dT) by scintillation counting; summary of the method: as §2
[6] = target: Human immunodeficiency virus type 1 reverse transcriptase (Human immunodeficiency virus 1, UniProt Q72547); assay: Inhibition of HIV1 wild type reverse transcriptase expressed in Escherichia coli assessed as incorporation of [3H]dTTP into poly(rA)/oligo(dT) by scintillation counting
Summary of the method: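 Template was poly(rA)/oligo(dT) 10:1 (0.3 μM 3′-OH ends) with 10 μM [³H]dTTP, at 37 °C. TCA-precipitable counts were taken on GF/C filters. IC₅₀ is 50% inhibition of RT activity.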

[7] = test system: Human immunodeficiency virus 1; assay: Antiviral activity against HIV1 harboring reverse transcriptase E138K mutant infected in human MT-4 cells assessed as inhibition of virus-induced cytopathicity after 4 days by MTT assay; assay type: functional, organism-based; conditions: Human immunodeficiency virus 1, MT4, 96 h
Summary of the method: (§3)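 MT-4 cells at 1 × 10⁵ cells/mL were infected with RT-mutant HIV-1 at a multiplicity of infection of 0.02. They were plated at once with serial compound dilutions (DMSO stocks of 50 mM or higher). […] Virus stocks had been titrated in MT-4 cells as CCID50.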

[8] = test system: Human immunodeficiency virus 1; assay: Antiviral activity against HIV1 harboring reverse transcriptase Y188L mutant infected in human MT-4 cells assessed as inhibition of virus-induced cytopathicity after 4 days by MTT assay; assay type: functional, organism-based; conditions: Human immunodeficiency virus 1, MT4, 96 h; summary of the method: as §3
[9] = test system: Human immunodeficiency virus 1; assay: Antiviral activity against HIV1 harboring reverse transcriptase Y181C mutant infected in human MT-4 cells assessed as inhibition of virus-induced cytopathicity after 4 days by MTT assay; assay type: functional, organism-based; conditions: Human immunodeficiency virus 1, MT4, 96 h; summary of the method: as §3
[10] = test system: Human immunodeficiency virus 1; assay: Antiviral activity against […] harboring reverse transcriptase K103N mutant infected in human MT-4 cells assessed as inhibition of virus-induced cytopathicity after 4 days by MTT assay; assay type: functional, organism-based; conditions: Human immunodeficiency virus 1, MT4, 96 h; summary of the method: as §3
[11] = test system: Human immunodeficiency virus 1; assay: Antiviral activity against HIV1 harboring reverse transcriptase L100I mutant infected in human MT-4 cells assessed as inhibition of virus-induced cytopathicity after 4 days by MTT assay; assay type: functional, organism-based; conditions: Human immunodeficiency virus 1, MT4, 96 h; summary of the method: as §3
[12] = test system: Human immunodeficiency virus 1; assay: Antiviral activity against wild type HIV1 3B infected in human MT-4 cells assessed as inhibition of virus-induced cytopathicity after 4 days by MTT assay; assay type: functional, organism-based; conditions: Human immunodeficiency virus 1, 3B, MT4, 96 h
Summary of the method: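 MT-4 cells at 1 × 10⁵ cells/mL, infected at MOI 0.02 (virus titrated as CCID₅₀ in MT-4), dispensed immediately onto serial compound concentrations (DMSO stocks ≥50 mM). Viable cells counted by MTT after 4 days at 37 °C. EC₅₀ is the concentration giving 50% protection of cell viability. Values are means of at least three experiments.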

[13] = Cytotoxicity against human CEM cells by coulter counter analysis; assay type: cell-based; conditions: CEM (CCRF-CEM) cells
Summary of the method: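 Mock-infected CEM cultures with compound, cell number counted by Coulter counter as percent of untreated control. CC₅₀ (50% reduction in proliferation) was read from plots against concentration. Values are means of two experiments in triplicate.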

[14] = Selectivity index, CC50 for human CEM cells to IC50 for HIV1 3B; assay type: functional, CCRF-CEM
Summary of the method: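 Ratio of CC₅₀ (Coulter count, mock-infected CEM) to EC₅₀ (CEM, HIV-1 IIIB, microscopic syncytia scoring at day 4).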

[15] = test system: Human immunodeficiency virus type 1 reverse transcriptase (Human immunodeficiency virus 1), Q72547 [K103N]; assay: Ratio of compound IC50 to efavirenz IC50 for HIV1 reverse transcriptase K103N mutant
[16] = test system: Human immunodeficiency virus 1; assay: Antiviral activity against HIV1 clade A UG273 infected in PHA-stimulated human PBMC assessed as inhibition of p24 production after 10 to 12 days by ELISA; assay type: functional, organism-based; conditions: Human immunodeficiency virus 1, clade A UG273
Summary of the method: (§4)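 PHA-stimulated (2 μg/mL, 3 days, 37 °C) donor PBMC blasts, washed in PBS, seeded 0.5 × 10⁶ cells/well in RPMI 1640 with 10% fetal calf serum and IL-2 (25 units/mL) containing varying compound concentrations; virus added at 250 pg p24/mL final. Supernatant collected days 10-12 and assayed for HIV-1 core antigen.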

[17] = test system: Human immunodeficiency virus 1; assay: Antiviral activity against HIV1 clade B BaL infected in PHA-stimulated human PBMC assessed as inhibition of p24 production after 10 to 12 days by ELISA; assay type: functional, organism-based; conditions: Human immunodeficiency virus 1, clade B BaL; summary of the method: as §4
[18] = test system: Human immunodeficiency virus 1; assay: Antiviral activity against HIV1 clade C DJ259 infected in PHA-stimulated human PBMC assessed as inhibition of p24 production after 10 to 12 days by ELISA; assay type: functional, organism-based; conditions: Human immunodeficiency virus 1, clade C DJ259; summary of the method: as §4
[19] = test system: Human immunodeficiency virus 1; assay: Antiviral activity against HIV1 clade A/E ID12 infected in PHA-stimulated human PBMC assessed as inhibition of p24 production after 10 to 12 days by ELISA; assay type: functional, organism-based; conditions: Human immunodeficiency virus 1, clade A/E ID12; summary of the method: as §4
[20] = test system: Human immunodeficiency virus 1; assay: Antiviral activity against HIV1 group O BCF06 infected in PHA-stimulated human PBMC assessed as inhibition p24 production after 10 to 12 days by ELISA; assay type: functional, organism-based; conditions: Human immunodeficiency virus 1, group O BCF06; summary of the method: as §4

Cc1cc(C)cc(S(=O)(=O)c2c(C(=O)NCc3ccccc3)[nH]c3ccc(Cl)cc23)c1
EC50 [1]: > 10000 nM
EC50 [2]: 5.7 nM
IC50 [3]: > 40000 nM
IC50 [4]: > 40000 nM
IC50 [5]: 15 nM
IC50 [6]: 21 nM
EC50 [7]: 18 nM
EC50 [8]: 480 nM
EC50 [9]: 46 nM
EC50 [10]: 11 nM
EC50 [11]: 6.1 nM
EC50 [12]: 11 nM
CC50 [13]: 244000 nM

Cc1cc(C)cc(S(=O)(=O)c2c(C(=O)NCCN3CCCC3)[nH]c3ccc(Cl)cc23)c1
EC50 [1]: > 2000 nM
EC50 [2]: 17 nM
IC50 [3]: > 40000 nM
IC50 [4]: 660 nM
IC50 [5]: 248 nM
IC50 [6]: 80 nM
EC50 [7]: 260 nM
EC50 [8]: > 1000 nM
EC50 [9]: 380 nM
EC50 [10]: 80 nM
EC50 [11]: 84 nM
EC50 [12]: 19 nM
Selectivity Index [14]: 418
CC50 [13]: 7100 nM

Cc1cc(C)cc(S(=O)(=O)c2c(C(=O)NCN3CCCCC3)[nH]c3ccc(Cl)cc23)c1
Ratio IC50 [15]: > 160
EC50 [1]: > 2000 nM
EC50 [2]: 1.3 nM
IC50 [3]: 581 nM
IC50 [4]: 120 nM
IC50 [5]: 37 nM
IC50 [6]: 8 nM
Selectivity Index [14]: 7615
CC50 [13]: 9900 nM

Cc1cc(C)cc(S(=O)(=O)c2c(C(=O)NCN3CCCC3)[nH]c3ccc(Cl)cc23)c1
EC50 [1]: > 2000 nM
EC50 [2]: 3.3 nM
IC50 [3]: 442 nM
IC50 [4]: 96 nM
IC50 [5]: 26 nM
IC50 [6]: 12 nM
EC50 [16]: 0.1 nM
EC50 [17]: 0.1 nM
EC50 [18]: 0.1 nM
EC50 [19]: 0.3 nM
EC50 [20]: 0.2 nM
Selectivity Index [14]: 3333
CC50 [13]: 11000 nM

Cc1cc(C)cc(S(=O)(=O)c2c(C(=O)NCc3ccccc3)[nH]c3ccc([N+](=O)[O-])cc23)c1
EC50 [1]: > 2000 nM
EC50 [2]: 6.2 nM
IC50 [3]: > 40000 nM
IC50 [4]: 459 nM
IC50 [5]: 14 nM
IC50 [6]: 17 nM
EC50 [7]: 16 nM
EC50 [8]: 470 nM
EC50 [9]: 54 nM
EC50 [10]: 11 nM
EC50 [11]: 7 nM
EC50 [12]: 10 nM
Selectivity Index [14]: 1290
CC50 [13]: 8000 nM

Cc1cc(C)cc(S(=O)(=O)c2c(C(=O)NCN3CCOCC3)[nH]c3ccc(Cl)cc23)c1
EC50 [1]: > 2000 nM
EC50 [2]: 1.9 nM
IC50 [3]: 5480 nM
IC50 [4]: 512 nM
IC50 [5]: 117 nM
IC50 [6]: 54 nM
EC50 [7]: 14 nM
EC50 [8]: 440 nM
EC50 [9]: 23 nM
EC50 [10]: 11 nM
EC50 [11]: 8 nM
EC50 [12]: 3.2 nM
EC50 [16]: 0.1 nM
EC50 [17]: 0.1 nM
EC50 [18]: 0.5 nM
EC50 [19]: 0.3 nM
EC50 [20]: 0.9 nM
Selectivity Index [14]: 5789
CC50 [13]: 11000 nM

Cc1cc(C)cc(S(=O)(=O)c2c(C(=O)NCCc3ccccc3)[nH]c3ccc(Cl)cc23)c1
EC50 [1]: > 50000 nM
EC50 [2]: 5.7 nM
IC50 [3]: > 40000 nM
IC50 [4]: 10400 nM
IC50 [5]: 27 nM
IC50 [6]: 77 nM
EC50 [7]: 65 nM
EC50 [8]: > 1000 nM
EC50 [9]: 100 nM
EC50 [10]: 52 nM
EC50 [11]: 19 nM
EC50 [12]: 21 nM
Selectivity Index [14]: 32456
CC50 [13]: 185000 nM

Cc1cc(C)cc(S(=O)(=O)c2c(C(=O)NCc3ccccc3)[nH]c3ccc(Br)cc23)c1
EC50 [1]: > 2000 nM
EC50 [2]: 5.7 nM
IC50 [3]: > 40000 nM
IC50 [4]: 1850 nM
IC50 [5]: 273 nM
IC50 [6]: 1050 nM
EC50 [7]: 51 nM
EC50 [8]: ≥ 450 nM
EC50 [9]: 59 nM
EC50 [10]: 15 nM
EC50 [11]: 11 nM
EC50 [12]: 16 nM
Selectivity Index [14]: 30175
CC50 [13]: 172000 nM

Cc1cc(C)cc(S(=O)(=O)c2c(C(=O)NCCOc3ccccc3)[nH]c3ccc(Cl)cc23)c1
EC50 [1]: > 10000 nM
EC50 [2]: 26 nM
IC50 [3]: > 40000 nM
IC50 [4]: > 40000 nM
IC50 [5]: > 40000 nM
IC50 [6]: 2390 nM
EC50 [7]: 380 nM
EC50 [8]: > 1000 nM
EC50 [9]: > 1000 nM
EC50 [10]: > 1000 nM
EC50 [11]: 440 nM
EC50 [12]: 300 nM
Selectivity Index [14]: 7962
CC50 [13]: 207000 nM

Cc1cc(C)cc(S(=O)(=O)c2c(C(=O)NCCn3cccc3)[nH]c3ccc(Cl)cc23)c1
EC50 [1]: > 10000 nM
EC50 [2]: 6.5 nM
IC50 [3]: > 40000 nM
IC50 [4]: 85 nM
IC50 [5]: 34 nM
IC50 [6]: 14 nM
EC50 [7]: 18 nM
EC50 [8]: > 1000 nM
EC50 [9]: 67 nM
EC50 [10]: 15 nM
EC50 [11]: 11 nM
EC50 [12]: 15 nM
EC50 [16]: 2.1 nM
EC50 [17]: 2.3 nM
EC50 [18]: 3.5 nM
EC50 [19]: 2.9 nM
EC50 [20]: 3.2 nM
Selectivity Index [14]: 8308
CC50 [13]: 54000 nM
